# Measured values taken from ChEMBL document CHEMBL1135574, “Carbocyclic dinucleoside polyphosphonates: interaction with HIV reverse transcriptase and antiviral activity” (J Med Chem, 2002).
# Legend:
# [1] = target: Human immunodeficiency virus type 1 reverse transcriptase (Human immunodeficiency virus 1, UniProt Q72547); assay: Inhibition of DNA synthesis by HIV reverse transcriptase
# [2] = system: MT4; assay: The concentration required to cause a 50% inhibition of cell proliferation was determined in MT-4 cell culture.; type: functional; details: Homo sapiens, read-out: CD50 (the source's name)
# How it was run: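 Uninfected MT-4 cells grown 3 days with compound at 0.001–100 μg/mL, triplicate per dose. Cell concentration and viability read by trypan blue exclusion; CD50 = concentration halving cell proliferation. Values averaged from two independent experiments.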
# [3] = system: MT4; assay: The concentration required to cause a 50% inhibition of HIV reproduction was determined in MT-4 cell culture for free forms; type: functional; details: Homo sapiens, read-out: ID50 (the source's name)
# How it was run: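 HIV-1 strain GKV-4046 in MT-4 cells (2×10^6/mL, viability >90%), MOI 0.2–0.5; cells in RPMI-1640 with 10% FBS, 37 °C, 5% CO2. Infected cells grown 3 days with free compound at 0.001–100 μg/mL, triplicate per dose. p24 antigen measured by immunoassay; ID50 = concentration halving HIV reproduction; two independent experiments averaged.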
# [4] = Half life period in human blood serum was determined at 37 degrees Centigrade; type: ADME, Plasma
# How it was run: (§1)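 Compounds held at 37 °C in human blood serum or in phosphate buffer, pH 7.5. For serum samples, precipitated proteins were spun off after thawing. Remaining material was analysed by RP-18 HPLC with a 0–25% linear gradient of 70% ethanol in 0.05 M triethylammonium bicarbonate (pH 7.5–8.0) over 25 min. Total loaded taken as 100%. Half-lives were averaged from at least three experiments.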
# [5] = Half life period in phosphate buffer (pH 7.5) was determined at 37 degrees Centigrade; type: ADME; how it was run: as §1
# [6] = system: MT4; assay: The concentration required to cause a 50% inhibition of HIV reproduction was determined in MT-4 cell culture for liposome-entrapped forms.; type: functional; details: Homo sapiens, read-out: ID50 (the source's name)
# How it was run: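 HIV-1 GKV-4046 in MT-4 cells, MOI 0.2–0.5, 3-day culture, p24 immunoassay read-out. Compounds given in phosphatidylcholine liposomes: dry lipid film hydrated with compound in PBS pH 7.0 (1:124 drug/lipid, 1 mM compound), extruded down to 0.1 μm pores (mean 0.16 μm); 40–50% entrapment. ID50 from two independent experiments.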
Structure (SMILES),IC50 [1],CC50 [2],IC50 [3],half-life [4],half-life [5],IC50 [6]
Nc1ncnc2c1ncn2C1C=CC(OCP(=O)(O)OP(=O)(O)C(F)(F)P(=O)(O)O)C1 (stereo unspecified),25 µM,–,–,–,–,–
Cc1cn([C@H]2C[C@H](N=[N+]=[N-])[C@@H](CO)O2)c(=O)[nH]c1=O [ZIDOVUDINE],–,140 µM,0.004 µM,–,–,–
Nc1ncnc2c1ncn2C1C=CC(OCP(=O)(O)OP(=O)(O)C(Br)(Br)P(=O)(O)OP(=O)(O)COC2C=CC(n3cnc4c(N)ncnc43)C2)C1 (stereo unspecified),> 200 µM,> 110 µM,5.4 µM,–,–,–
Nc1nc2c(ncn2C2C=CC(OCP(=O)(O)OP(=O)(O)C(Br)(Br)P(=O)(O)O)C2)c(=O)[nH]1 (stereo unspecified),> 200 µM,–,–,–,–,–
Nc1nc(O)c2ncn(C3C=CC(OCP(=O)(O)OP(=O)(O)C(F)(F)P(=O)(O)OP(=O)(O)COC4C=CC(n5cnc6c(O)nc(N)nc65)C4)C3)c2n1 (stereo unspecified),15 µM,84 µM,60 µM,3 h,15 h,–
Nc1ncnc2c1ncn2C1C=CC(OCP(=O)(O)OP(=O)(O)OP(=O)(O)O)C1 (stereo unspecified),0.2 µM,212 µM,> 10 µM,–,–,–
Cc1cn([C@H]2C=C[C@@H](CO)O2)c(=O)[nH]c1=O [STAVUDINE],–,314 µM,0.24 µM,–,–,–
Nc1nc2c(ncn2C2C=CC(OCP(=O)(O)OP(=O)(O)OP(=O)(O)COC3C=CC(n4cnc5c(=O)[nH]c(N)nc54)C3)C2)c(=O)[nH]1 (stereo unspecified),8 µM,56 µM,9 µM,–,–,–
Nc1nc(O)c2ncn(C3C=CC(OCP(=O)(O)O)C3)c2n1 (stereo unspecified),–,> 320 µM,201 µM,–,–,–
Nc1nc2c(ncn2C2C=CC(OCP(=O)(O)OP(=O)(O)OP(=O)(O)OP(=O)(O)COC3C=CC(n4cnc5c(=O)[nH]c(N)nc54)C3)C2)c(=O)[nH]1 (stereo unspecified),0.7 µM,> 12 µM,> 12 µM,3 h,12 h,0.5 µM
Nc1ncnc2c1ncn2C1C=CC(OCP(=O)(O)OP(=O)(O)C(F)(F)P(=O)(O)OP(=O)(O)COC2C=CC(n3cnc4c(N)ncnc43)C2)C1 (stereo unspecified),20 µM,–,–,–,–,–
Nc1nc2c(ncn2C2C=CC(OCP(=O)(O)OP(=O)(O)C(Br)(Br)P(=O)(O)OP(=O)(O)COC3C=CC(n4cnc5c(=O)[nH]c(N)nc54)C3)C2)c(=O)[nH]1 (stereo unspecified),> 250 µM,–,–,–,–,–
Nc1ncnc2c1ncn2C1C=CC(OCP(=O)(O)OP(=O)(O)OP(=O)(O)COC2C=CC(n3cnc4c(N)ncnc43)C2)C1 (stereo unspecified),10 µM,146 µM,6.6 µM,–,–,–
Nc1nc2c(ncn2C2C=CC(OCP(=O)(O)OP(=O)(O)C(F)(F)P(=O)(O)O)C2)c(=O)[nH]1 (stereo unspecified),25 µM,144 µM,> 200 µM,7 h,> 24 h,–
Nc1ncnc2c1ncn2C1C=CC(OCP(=O)(O)OP(=O)(O)OP(=O)(O)OP(=O)(O)COC2C=CC(n3cnc4c(N)ncnc43)C2)C1 (stereo unspecified),2 µM,131 µM,2 µM,–,–,1.2 µM
Nc1nc2c(ncn2[C@H]2C[C@H](O)[C@@H](COP(=O)(O)OP(=O)(O)OP(=O)(O)O)O2)c(=O)[nH]1 [DEOXYGUANOSINE TRIPHOSPHATE],–,–,–,0.3 h,> 24 h,–
Nc1nc2c(ncn2C2C=CC(OCP(=O)(O)OP(=O)(O)OP(=O)(O)O)C2)c(=O)[nH]1 (stereo unspecified),0.3 µM,20.5 µM,7.2 µM,–,–,< 1 µM
Nc1ncnc2c1ncn2C1C=CC(OCP(=O)(O)OP(=O)(O)C(Br)(Br)P(=O)(O)O)C1 (stereo unspecified),> 1000 µM,> 160 µM,80 µM,–,–,–
